# High-throughput results deposited in PubChem BioAssay by several laboratories.
# ARFGAP1 inhibitor: inhibits rat ARF GTPase activating protein 1. Arfgap1-stimulated ARF1 GTP hydrolysis, GDP FP detection. inhibition, % at 16.5 µM. 0.26% of 360,000 active;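 active = inhibition above a per-plate limit, mean inhibition of low control wells plus 3 SD, cut at about 25% in these data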
#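 material = rat Arfgap1 catalytic domain, aa 1-136 | also added = human ARF1(Δ1-17)-GTP substrate | compound dosing = one concentration, 16.5 µM, DMSO 1.26% | times = GTP hydrolysis reaction 2 h at 25 °C | measured by = FP, GDP Alexa 633 tracer displaced from anti-GDP antibody, 620/688 nm | evaluation = percent inhibition of Arfgap1-stimulated GTP hydrolysis | replication = single well per compound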
# MsrA inhibitor: bovine MsrA inhibition | AID 651718 | 0.75% of 360,000 active | inhibition, % at 15.5 µM | purified bovine MsrA, absorbance read-out; in the data active = inhibition above about 4.5%
# ASAP1 inh: ASAP1 ArfGAP inhibition | Q9ULH1 | ASAP1-stimulated ARF1 GTP hydrolysis, GDP FP detection | inhibition, % at 16.5 µM | 0.19% of 360,000 active | AID 624377; in the data active = inhibition above about 25%
# HGIII-sPLA2 inh: Inhibits HGIII-sPLA2 liposome hydrolysis, primary screen | QFRET BODIPY PC-A2 liposome hydrolysis, fluorescence | inhibition, % at 12.2 µM | 0.56% of 370,000 active | AID 743126;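 active = inhibition above mean plus 3 SD of compounds lying within the high and low control bounds, cut at about 19% in these data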
# MsrA act: activates bovine MsrA enzyme; purified bovine MsrA, absorbance read-out; 0.3% of 360,000 active; activation, % at 10.6 µM; AID 602163; in the data active = activation above about 7.5%
# Rev-erbA mod: Rev-erb alpha (human) modulation; P20393; Rev-erbα–FITC-DNA binding, fluorescence polarization, 90 min; 0.79% of 370,000 active; activity, % at 10 µM; AID 1259318;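 active = activity above about 14%, limit read from the data; passing the limit was not always enough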
# Target sequence (P20393 whole entry, looked up): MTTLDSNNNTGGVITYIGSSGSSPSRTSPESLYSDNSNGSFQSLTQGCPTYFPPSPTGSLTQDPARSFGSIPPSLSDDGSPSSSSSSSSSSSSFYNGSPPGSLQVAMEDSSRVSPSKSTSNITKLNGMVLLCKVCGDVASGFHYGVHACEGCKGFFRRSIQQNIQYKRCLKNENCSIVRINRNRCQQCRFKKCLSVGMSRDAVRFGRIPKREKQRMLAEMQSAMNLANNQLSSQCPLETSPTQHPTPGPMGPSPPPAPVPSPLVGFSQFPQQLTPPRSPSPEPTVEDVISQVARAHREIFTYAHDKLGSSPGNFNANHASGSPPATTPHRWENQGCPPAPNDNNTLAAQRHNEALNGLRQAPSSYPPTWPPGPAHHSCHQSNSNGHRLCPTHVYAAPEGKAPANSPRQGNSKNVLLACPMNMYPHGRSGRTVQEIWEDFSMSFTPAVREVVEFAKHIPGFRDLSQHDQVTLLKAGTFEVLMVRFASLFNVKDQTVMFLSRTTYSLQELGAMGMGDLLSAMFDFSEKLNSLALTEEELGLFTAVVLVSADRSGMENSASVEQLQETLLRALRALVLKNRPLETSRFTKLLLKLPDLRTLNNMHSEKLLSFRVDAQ
# sPLA2 confirm: human GIII-sPLA2 inhibition, confirmation; inhibition, % at 12.2 µM; 34% of 2,000 active; AID 743280; shares compounds with HGIII-sPLA2 inh; recombinant hGIII-sPLA2, BODIPY PC-A2 QFRET fluorescence;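 active = mean inhibition across triplicates above the hit cutoff set in the earlier primary screen, cut at about 19% in these data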
# BODIPY interf: 535nm fluorescence interference, HGIII-sPLA2 counter-screen; shares compounds with HGIII-sPLA2 inh; BODIPY FL product fluorescence interference, QFRET; inhibition, % at 12.2 µM; 8.5% of 2,000 active;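 active = average inhibition above the solvent-only control mean plus 3 SD, cut at about 6% in these data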
# BODIPY interf DR: interferes with 535nm fluorescence in dose response counter-screen; 240 tested, under 10 active; IC50, µM; AID 743455; shares compounds with HGIII-sPLA2 inh; BODIPY FL product fluorescence interference, cell-free;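 active = IC50 at or below 10 µM; inactive = IC50 above 10 µM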
# A number is an active result; 0 = inactive; - = not tested or not shown. Hits are enriched below; roughly 2.7% of the tested compounds scored in any of these assays.
SMILES,ARFGAP1 inhibitor,MsrA inhibitor,ASAP1 inh,HGIII-sPLA2 inh,MsrA act,Rev-erbA mod,sPLA2 confirm,BODIPY interf,others
O=C(N/N=C/c1sc2ccccc2c1O)c1cccc2ccccc12,0,0,0,31,0,0,0,0,
Cc1cccc(N2CN(Cc3cccnc3)CNC2=S)c1,0,0,0,19.4,0,0,0,0,
O=C(NCCc1ccccc1)OCc1cn(Cc2ccccc2C(F)(F)F)nn1,-,-,-,0,-,0,-,-,
Cc1cccc(/N=C/c2nc(-c3ccccc3Br)oc2O)n1,0,0,0,0,0,0,-,-,
Cc1cc(C(=O)NNC(=S)NC2CCCCC2)cs1,0,0,0,25,0,0,37,0,BODIPY interf DR=0
CCOc1ccc(C(=O)Nc2ccc3c(c2)C(=O)NC3=O)cc1,0,0,0,0,0,0,-,-,
O=C(NNC(=S)NC1CCCCC1)c1ccccc1O,0,0,0,44,0,0,44,0,BODIPY interf DR=0
Cc1ccc(Cn2c(=O)c3c(nc4n3CCCN4Cc3ccccc3)n(C)c2=O)cc1,0,0,0,73.0,0,0,0,0,
COc1ccccc1Nc1nc(-c2c(C)[nH]c3ccccc23)cs1,0,0,0,20,0,0,20,9.8,
CCOC(=O)Cn1cc(CN2CCS(=O)(=O)N(Cc3ccccc3)C(C(=O)OC)C2)nn1 (stereo not drawn),-,-,-,0,-,0,-,-,
CCCc1nc(N2CCOCC2)c(C#N)c2c1CCCC2,0,0,0,0,0,0,-,-,
Cc1ccc(CNC(=O)OC(C)(C)C)c(/C=C/S(=O)(=O)NCCc2ccccc2)c1,-,-,-,0,-,0,-,-,
CC(C)(C)c1ccc(-c2nnc(SCC(=O)c3ccc4ccccc4c3)n2-c2ccc(Cl)cc2)cc1,-,-,-,0,-,0,-,-,
COC(=O)C1=C(C)NC(C)=C(C(=O)OC)C1c1ccccn1,0,0,0,22,0,0,0,0,
O=C(O)Cc1sc(N/N=C\c2ccncc2)nc1-c1ccccc1,0,0,0,26.1,0,0,0,0,
COC1=C/C(=C/c2c(N)n3cc(C)sc3nc2=O)C=CC1=O,0,0,0,0,0,0,-,-,
O=C(NNc1nc2c(F)cc(F)cc2s1)C1COc2ccccc2O1 (stereo not drawn),0,0,0,0,0,0,-,-,
CCCCNC(=O)/C=C1\Sc2ccccc2NC1=O,0,0,0,0,0,0,-,-,
CC1(c2nnc(Cc3ccccc3)o2)CC(c2ccc(Cl)cc2)=NO1 (stereo not drawn),0,0,0,0,0,0,-,-,
CCOC(=O)c1ccc(N(CC(C)O)CC(C)O)cc1 (stereo not drawn),-,-,-,-,-,0,-,-,
CCCN1C[C@@H](C)[C@@H](OC)CN(C)C(=O)c2ccc(NC(=O)c3cccc(F)c3)cc2OC[C@H]1C,0,0,0,20.0,-,0,0,0,
C[C@H]1[C@@H](OC(=O)NCCc2c[nH]c3ccccc23)CC[C@@]23CCCN2C(=O)CCC[C@@H]13,-,-,-,0,-,0,-,-,
COc1ccc(-n2c(SCC(=O)Nc3cc(C)c(NC(=O)c4ccccc4)cc3OC)nnc2-c2ccccc2F)cc1,-,-,-,0,-,0,-,-,
Fc1ccc(-c2cc(-c3nnc4sc(-c5cccs5)nn34)[nH]n2)cc1,-,-,-,0,-,0,-,-,
CC(=O)Nc1ccc(-c2ccnc3c2CC(C)(C(=O)NC(C)C)O3)cc1 (stereo not drawn),0,0,0,21,0,0,0,0,
SMILES,ARFGAP1 inhibitor,MsrA inhibitor,ASAP1 inh,HGIII-sPLA2 inh,MsrA act,Rev-erbA mod,sPLA2 confirm,BODIPY interf,others
Nc1ccc2c(c1)C(=O)c1cc(N)c(Cl)cc1-2,0,0,0,29,0,0,31,8.2,
CCOC(=O)[C@@]12CCCC=C1N(CCc1ccc(Cl)cc1)C(=O)[C@H]2CC(=O)NCc1ccccc1,-,-,-,0,-,0,-,-,
C[C@H](CO)N1C[C@H](C)[C@@H](CN(C)S(=O)(=O)c2cn(C)cn2)Oc2ccc(NC(=O)C3CCCCC3)cc2C1=O,0,0,0,21.4,0,0,0,0,
Cc1ccc(NC(=S)NNC(=O)c2ccccc2OC(F)F)cc1,0,0,0,26.0,0,0,21.3,0,
CN(CCCS(=O)(=O)[O-])c1ccc(/C=C/c2ccc3ccccc3[n+]2C)cc1,0,0,0,21.4,0,0,0,0,
CC(=O)Nc1ccc(SC[C@H](Cc2ccccc2)N2CC[C@@H](C(C)(C)C)CCC2=O)cc1,0,0,0,0,0,0,-,-,
COCCCN1C(=O)C(CC(=O)NCc2ccco2)CC(C(=O)N2CCOCC2)=C1C (stereo not drawn),0,0,0,20.5,0,0,0,0,
Cc1cc(C)c2sc(NNC(=O)C3COc4ccccc4O3)nc2c1 (stereo not drawn),0,0,0,28.2,0,0,31.2,0,BODIPY interf DR=0
CCCOc1ccc(/C(O)=C2\C(=O)C(=O)N(CCCOC)C23C(=O)N(C)c2ccccc23)cc1 (stereo not drawn),0,0,0,0,0,0,-,-,
CC1=C(C(=O)Nc2cccc(C(=O)NC(C)C)c2)SCCO1,0,0,0,0,0,0,-,-,
Nc1sc(-c2ccccc2)cc1C(=O)NCCN1CCOCC1,0,0,0,20,-,0,0,0,
CCOC(=O)c1sc(NC(=O)CN2C(=O)NC3(CC(C)CC(C)(C)C3)C2=O)c(C(=O)OCC)c1C (stereo not drawn),0,0,0,0,0,0,-,-,
CCC1CCCCN1C(=S)NC(=O)c1cc(S(=O)(=O)N2CCOCC2)ccc1C (stereo not drawn),0,0,0,20,0,0,0,0,
CCC(C)c1ccccc1OCCOCCN1CCCC1 (stereo not drawn),0,0,0,19.6,0,0,0,0,
O=C(NNC(=S)Nc1ccc(F)cc1)c1ccccc1OC(F)F,0,0,0,21.1,0,0,26.3,0,
O=C(Cn1c(=O)c2cccn2c2ccccc21)NCc1cccc(F)c1,0,0,0,0,0,0,-,-,
CCCCOc1ccc(CSC(=N)N)cc1Cl,0,0,0,54.2,0,0,32.0,0,BODIPY interf DR=0
CCCCNC(=S)NNC(=O)c1ccc(Br)o1,0,0,0,30.3,0,0,31.0,0,BODIPY interf DR=0
COc1ccc(Br)cc1CSC(=N)N,0,0,0,32.9,0,0,0,0,
CC(=O)c1ccc(N2CCN(C(=S)Nc3ccc(Oc4ccccc4)cc3)CC2)cc1,0,0,0,0,0,0,-,-,
COc1ccc(-c2cnc3c(NC=O)cc(-c4cccc(NS(C)(=O)=O)c4)cn23)cc1OC,0,0,0,0,0,0,-,-,
Oc1ccccc1/C=N/Nc1nccnc1Cl,0,0,0,24,0,0,0,8.6,
CC(C)Oc1ccc(CC2CC(=O)NC2=O)cc1 (stereo not drawn),0,0,0,0,0,0,-,-,
CCSc1nnc([C@@H](NC(=O)OC(C)(C)C)C(C)C)o1,0,0,0,19.4,0,0,0,0,
COC(=O)N/N=C/c1c(C)nn(-c2cccc(Cl)c2)c1Cl,0,0,0,20.0,0,0,0,0,
CC(C)c1cc(C(=O)NCc2ccc(F)cc2)c(N)s1,0,0,0,21,-,0,24,0,
Cc1nc2ccccc2n1Cc1ccccc1,0,0,0,0,0,0,-,-,
